# Screens as filed in PubChem BioAssay.
# Compounds with a hit are over-represented: about 2.3% of the library has one in this group of screens.
# TRPC6 inhibitor: blocks the mouse TRPC6 cation channel. HEK293-TRPC6, membrane potential dye, ACh-evoked depolarization; hits give low values. B-score at 10 µM. 1.1% of 310,000 active. Q61143. AID 2553;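 active = B-score under library mean minus 3 SD, initial fluorescence not abnormally high, positive integrated signal ratio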;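 note: B-score derived from integrated fluorescence ratio over the kinetic read; more negative B-score means stronger inhibition of depolarization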
# TRPC4 block: inhibitors of mouse TRPC4 channel | HEK293 TRPC4beta/mu-opioid, DAMGO-evoked Fluo4 calcium flux; hits give low values | B-score at 10 µM | 0.39% of 300,000 active;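 active = B-score over 3 SD under the library average, no early fluorescence shift, positive overall ratio signal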
# Target sequence (Q9QUQ5 whole entry, looked up): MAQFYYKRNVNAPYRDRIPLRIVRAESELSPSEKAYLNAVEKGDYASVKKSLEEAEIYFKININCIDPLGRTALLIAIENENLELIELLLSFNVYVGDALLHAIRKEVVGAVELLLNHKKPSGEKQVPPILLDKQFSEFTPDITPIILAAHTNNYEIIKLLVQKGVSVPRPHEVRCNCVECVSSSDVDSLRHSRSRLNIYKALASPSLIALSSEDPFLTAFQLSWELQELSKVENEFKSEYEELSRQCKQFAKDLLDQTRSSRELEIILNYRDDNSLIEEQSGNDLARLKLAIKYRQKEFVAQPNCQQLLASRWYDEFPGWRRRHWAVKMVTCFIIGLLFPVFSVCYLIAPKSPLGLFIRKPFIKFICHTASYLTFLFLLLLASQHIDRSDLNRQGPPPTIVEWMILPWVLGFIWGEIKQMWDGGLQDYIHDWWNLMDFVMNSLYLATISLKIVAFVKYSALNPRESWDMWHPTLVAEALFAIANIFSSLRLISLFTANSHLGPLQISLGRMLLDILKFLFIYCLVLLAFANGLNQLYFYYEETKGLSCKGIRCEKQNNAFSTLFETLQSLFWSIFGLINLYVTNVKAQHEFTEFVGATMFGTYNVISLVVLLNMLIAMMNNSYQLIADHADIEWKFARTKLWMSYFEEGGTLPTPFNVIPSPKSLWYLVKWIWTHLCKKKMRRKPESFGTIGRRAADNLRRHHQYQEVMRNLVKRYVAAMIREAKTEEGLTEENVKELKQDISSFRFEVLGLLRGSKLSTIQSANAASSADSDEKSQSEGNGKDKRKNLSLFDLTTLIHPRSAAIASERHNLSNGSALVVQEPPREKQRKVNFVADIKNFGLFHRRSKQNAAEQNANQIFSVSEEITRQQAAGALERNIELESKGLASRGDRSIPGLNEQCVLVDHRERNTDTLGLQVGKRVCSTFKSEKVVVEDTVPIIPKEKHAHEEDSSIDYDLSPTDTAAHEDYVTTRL
#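 test system = HEK293 cells with stable TRPC4beta plus mu-opioid receptor expression | detection = Fluo4 Ca2+ flux fluorescence | read-out = integrated fluorescence ratio relative to baseline, converted to per-well B score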
# TRPC4 PAM: TRPC4 (mouse) allosteric potentiation | Q9QUQ5 | AID 2227 | 0.42% of 310,000 active | B-score at 10 µM | HEK293 TRPC4beta/mu-opioid, DAMGO EC20, Fluo-4 Ca2+ flux; hits give high values;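 active = B-score of calcium response area above 5 SD of library B-scores, with initial fluorescence ratio within 5 SD of library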;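 note: B-score of integrated fluorescence ratio over time as area under calcium response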
# TRPC4 act: opens the mouse TRPC4 cation channel; Q9QUQ5; B-score at 10 µM; HEK293 TRPC4beta/mu-opioid, Fluo4 calcium fluorescence; hits give high values; 0.49% of 310,000 active;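 active = B-score above 5 SD of library B-scores, and initial fluorescence ratio not above library mean plus 5 SD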;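 note: positive B-score marks a calcium rise read as TRPC4 activation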
#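 Assay system: HEK293 stable line with TRPC4beta plus mu-opioid receptor; schedule: 45 min room-temperature Fluo4 loading, 110 s read; technique: kinetic Fluo4 calcium fluorescence; evaluation: integrated baseline-normalised fluorescence ratio, converted to per-well B score; controls: buffer (low) and maximal DAMGO (high)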
# TRPC6 activator: activators of mouse TRPC6 channel; HEK293-TRPC6 membrane potential dye fluorescence; hits give high values; B-score at 10 µM; 0.13% of 310,000 active; AID 2550;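 active = B-score of the integrated fluorescence ratio above library mean plus 3 SD, and starting fluorescence ratio within library mean plus 5 SD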;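 note: higher score means more depolarization so channel activation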
# TRPC4 sel inh 2: second selectivity test of TRPC6 inhibitors: effect on mouse TRPC4; 42% of 920 active; inhibition, % at 10 µM; AID 2776; shares compounds with TRPC6 inhibitor; HEK293 TRPC4/MOR, membrane potential dye fluorescence; channel activated by saturating DAMGO dose;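 active = compounds whose fluorescence signal differed from control wells by over 3 SD, either direction, in both duplicate plates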
# TRPC4 spec: selectivity of TRPC6 inhibitors: effect on mouse TRPC4; shares compounds with TRPC6 inhibitor; HEK293 TRPC4/mu-opioid, membrane potential fluorescence; activity change, negative = inhibition, % at 10 µM; 61% of 920 active;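 active = rise or fall in signal beyond 3 SD of buffer-only wells in both replicate plates, either sign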;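 note: integrated kinetic ratio of fluorescence range over baseline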
# HEK293 MPD ctr 2-1: second counter-screen for TRPC6 inhibitors: parental HEK293 cells | AID 2779 | signal change vs control, % at 10 µM | parental HEK293 membrane potential dye fluorescence; maximal acetylcholine challenge after compound addition | shares compounds with TRPC6 inhibitor | 31% of 920 active;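 active = membrane potential signal moving either way by over 3 SD of the maximum-effect control, in both duplicate plates, meaning non-specific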
# HEK293 MPD ctr-1: parental HEK293 nonspecific activity of TRPC6 inhibitors; shares compounds with TRPC6 inhibitor; parental HEK293 membrane potential dye fluorescence; AID 2780; membrane potential signal change, % at 10 µM; 60% of 920 active;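 active = membrane potential signal shifting up or down by more than 3 SD of buffer-only wells, on both duplicate plates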
# HEK293 MPD ctr-2: checks TRPC6 modulator effects in parental HEK293 cells; shares compounds with TRPC6 inhibitor; membrane potential dye fluorescence; membrane potential signal change, % at 10 µM; 51% of 2,400 active;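 active = membrane potential signal moves up or down beyond 5 SD from buffer-only wells, on both duplicate plates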
# HEK293 MPD ctr 2-2: parental HEK293 nonspecific activity of TRPC6 modulators, second screen. AID 488926. membrane potential dye fluorescence; after compound, maximal acetylcholine stimulation. 14% of 2,400 active. shares compounds with TRPC6 inhibitor. inhibition, % at 10 µM;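 active = membrane potential signal drops by more than 5 SD from the mean control signal, in both duplicate plates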;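 note: plate controls were acetylcholine ECmax control wells for no effect and buffer only wells for full effect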
# TRPC4/MOR mod: tests whether TRPC6 modulators also affect mouse TRPC4; HEK293 TRPC4/mu-opioid, membrane potential fluorescence; 69% of 2,400 active; shares compounds with TRPC6 inhibitor; AID 488927; percent change from control (negative = decrease, positive = increase), % at 10 µM;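 active = membrane potential signal moved up or down beyond 5 SD of buffer control wells, in both duplicate plates, actives on both sides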;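 note: plate controls were assay buffer wells for no effect and DAMGO maximal-effect wells for full effect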
# TRPC4 ctr inh 2: mouse TRPC4 off-target activity of TRPC6 modulators, second screen | 55% of 2,400 active | inhibition, % at 10 µM | shares compounds with TRPC6 inhibitor | HEK293 TRPC4/mu-opioid, membrane potential dye fluorescence; stimulated with maximal-effect DAMGO | AID 488928;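 active = drop in membrane potential signal beyond 5 SD of the control wells in both duplicate plates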;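 note: TRPC4 counter screen for TRPC6 hits run under conditions tuned for TRPC6 not TRPC4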
# TRPC6 inh conf: confirmation of mouse TRPC6 inhibitors; inhibition, % at 10 µM; 43% of 3,300 active; HEK293-TRPC6, membrane potential dye, ACh-evoked depolarization; AID 488960; shares compounds with TRPC6 inhibitor;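 active = fluorescence ratio falls more than 5 SD below the full-stimulation control mean, in both duplicate runs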;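 note: integrated fluorescence ratio of peak minus minimum over baseline after agonist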
# TRPC6 act conf: confirmation of mouse TRPC6 activators. HEK293-TRPC6 membrane potential dye fluorescence, FDSS. activation, % at 10 µM. 11% of 2,800 active. shares compounds with TRPC6 inhibitor;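 active = ratio signal rise beyond 5 SD above unstimulated control wells' mean, seen in both duplicate runs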;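 note: plate controls were buffer EC0 wells for no effect and acetylcholine ECmax response for full effect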
# Starred values were filed as active, the others as inactive; i = inactive; x = no result given; + = active, no number.
SMILES,TRPC6 inhibitor,TRPC4 block,TRPC4 PAM,TRPC4 act,TRPC6 activator,HEK293 MPD ctr-2,HEK293 MPD ctr 2-2,TRPC4/MOR mod,TRPC4 ctr inh 2,TRPC6 inh conf,TRPC6 act conf,others
Cc1ccc(C(=O)OCC(=O)NC2CCCC2)cc1,i,i,i,i,i,x,x,x,x,x,x,
Nc1c(-c2ccccc2)cnn1-c1ccccc1,i,i,i,i,i,x,x,x,x,x,x,
CC(=O)Nc1ccc(NC(=O)C2CCCN2C(=O)Nc2ccc(F)c([N+](=O)[O-])c2)cc1 (stereo not given),i,i,i,i,i,x,x,x,x,x,x,
O=C(NCC1CCCO1)c1cn(-c2ccccc2)nc1-c1ccccc1 (stereo not given),i,i,i,i,i,x,x,x,x,x,x,
N=c1c2c(n(Cc3ccccc3)c3c1CCC3)CCC2,-7.6*,-6*,i,i,i,x,x,x,x,65%*,i,TRPC4 sel inh 2=68%*;TRPC4 spec=-24%*;HEK293 MPD ctr 2-1=20%*;HEK293 MPD ctr-1=-394%*
Cc1ccccc1N1CC(=O)N(c2ccccc2C)CC1=O,i,i,i,i,i,x,x,x,x,x,x,
COC(=O)c1ccc(-c2noc(CN(Cc3nccn3C)C(C)C)n2)cc1,-5.1*,i,i,i,i,i,i,i,i,i,i,
C/C(=N\NC(=O)c1c(C)nc2ccccn12)c1ccco1,-5.7*,i,i,i,i,-309%*,i,-60%*,36%*,50%*,i,
CCc1ccc(-c2csc(NC(=O)COC(=O)CCc3nc4ccccc4s3)n2)cc1,i,i,i,i,i,x,x,x,x,x,x,
OCCCC1CCCN(Cc2cn[nH]c2-c2ccc(F)cc2F)C1 (stereo not given),i,i,i,i,i,x,x,x,x,x,x,
CN(Cc1ccccc1)Cc1c(O)ccc2ccccc12,i,i,i,i,i,x,x,x,x,x,x,
O=C(COC(=O)c1cc[n+]([O-])cc1)Nc1ccc(Cl)cc1[N+](=O)[O-],-6*,i,i,i,i,-168%*,i,-36%*,i,i,i,
Cn1c(=O)c(/C=C/c2ccccc2)nc2ccccc21,i,i,i,i,i,x,x,x,x,x,x,
COc1cc(NC(=O)c2ccc(NC3=NC4CS(=O)(=O)CC4S3)cc2)cc(OC)c1OC (stereo not given),i,i,i,i,i,x,x,x,x,x,x,
Cc1cccc(N2CCN(C(=O)c3ccc4c(c3)c(C)c(C)n4C)CC2C)c1 (stereo not given),-5.1*,i,i,i,i,i,i,i,i,i,i,
C[C@]12C=CC(=O)C=C1CC[C@@H]1C2=CC[C@]2(C)[C@@H](C(=O)CN3CCN(c4cc(N5CCCC5)nc(N5CCCC5)n4)CC3)CC[C@@H]12,-6.7*,i,i,i,i,-238%*,i,-54%*,64%*,69%*,i,
CC(C)C(=O)Nc1c2c(nc3ccccc13)N(C)CC2,i,i,i,i,i,x,x,x,x,x,x,
CCOc1cc(/C=C2\SC(=S)N(NS(=O)(=O)c3ccc(C)cc3)C2=O)ccc1O,i,i,i,i,i,x,x,x,x,x,x,
CCCCCOC(=O)c1ccc(NC(=O)c2cccc(NC(=O)c3ccccc3C(=O)O)c2)cc1,i,i,i,i,14*,i,i,15%*,i,x,200%*,
CN(C)CCCN(C(=O)c1ccc2ccccc2c1)c1nc2cc3c(cc2s1)OCO3,i,i,i,i,i,x,x,x,x,x,x,
CCCN(CCC)C(C)C(=O)NCC1(c2ccccc2)CCCC1 (stereo not given),i,i,i,i,i,x,x,x,x,x,x,
COc1ccc2nc(C)cc(NCCN3CCOCC3)c2c1,-9.5*,i,i,i,i,-328%*,88%*,-64%*,54%*,65%*,i,
CCN(CC)S(=O)(=O)c1ccc(NC(=O)CNC2CCCCC2)cc1,-5.3*,i,i,i,i,i,i,i,58%*,46%*,i,
CC1=CC2=NC(=O)/C(=C/c3coc4ccc(Cl)cc4c3=O)C(=N)N2O1,i,i,i,i,52*,+,+,287%*,101%*,x,457%*,
OCC1(Cc2ccccc2Cl)CCN(C/C=C/c2ccccc2)CC1,-5.3*,i,i,i,i,132%*,i,25%*,60%*,i,x,
OC1CCN(Cc2cccc3ccccc23)CC1,i,i,i,i,i,x,x,x,x,x,x,
CCOC(=O)C1=C(O)c2ccccc2C(=O)/C1=C\c1ccc(CC)cc1,i,i,i,i,15*,552%*,i,130%*,i,i,182%*,
Cc1ccccc1NC(=O)CN1CCOCC1,i,i,i,i,14*,i,i,i,i,i,i,
COc1ccccc1Nc1nc2ccccc2[nH]1,i,i,i,i,i,x,x,x,x,x,x,
